Results reported in ChEMBL document CHEMBL1240423, “Synthesis and evaluation of quinazolinone derivatives as inhibitors of NF-kappaB, AP-1 mediated transcription and eIF-4E mediated translational activation: inhibitors of multi-pathways involve in cancer” (Eur J Med Chem, 2010).
pIC50: −log10 of the molar value.

Assays:
[1] = Inhibition of NF-kappaB expressed in HEK293 cells assessed as inhibition of TNF-alpha-induced transcriptional activation treated 24 hrs before TNFalpha challenge by luciferase reporter gene assay; type: cell-based
How it was run: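 Six-point dose response […] in ½-log steps, screened as in the primary reporter assay. IC50 calculated from the dose-response data.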

[2] = biological target: Eukaryotic translation initiation factor 4E (Homo sapiens) (UniProt P06730); assay: Inhibition of eIF-4E expressed in human FaDu cells assessed as inhibition of translational activation at 1 uM by luciferase reporter gene assay relative to control; type: cell-based
Chain of Eukaryotic translation initiation factor 4E (Homo sapiens) (P06730 whole entry): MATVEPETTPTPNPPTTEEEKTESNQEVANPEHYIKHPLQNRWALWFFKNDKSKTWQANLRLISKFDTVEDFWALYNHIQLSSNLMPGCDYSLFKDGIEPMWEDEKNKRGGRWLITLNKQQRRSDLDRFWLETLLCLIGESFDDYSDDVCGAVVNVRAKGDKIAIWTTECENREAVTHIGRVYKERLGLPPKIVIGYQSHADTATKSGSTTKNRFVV
How it was run: (§1)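 Luciferase reporter screen with each sample in triplicate in two or three independent experiments. Values are the average of those experiments. Rapamycin served as the reference eIF-4E inhibitor.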

[3] = system: HEK293; assay: Inhibition of NF-kappaB expressed in HEK293 cells assessed as inhibition of TNF-alpha-induced transcriptional activation at 3.3 uM treated 2 hrs before TNFalpha challenge measured after 24 hrs by luciferase reporter gene assay relative to control; type: cell-based
How it was run: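 Stably transfected NF-κB reporter cells plated, then after 24 h pretreated with compound at six concentrations for 2 h before 20 ng/ml TNF-α induction. Cells later lysed, luciferase activity read and normalized.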

[4] = system: HEK293; assay: Inhibition of NF-kappaB expressed in HEK293 cells assessed as inhibition of TNF-alpha-induced transcriptional activation at 1 uM treated 24 hrs before TNFalpha challenge by luciferase reporter gene assay relative to control; type: cell-based; how it was run: as §1
[5] = biological target: Transcription factor Jun (Homo sapiens) (UniProt P05412); assay: Inhibition of AP1 expressed in HEK293 cells assessed as inhibition of PMA-induced transcriptional activation at 1 uM treated 24 hrs before PMA challenge by luciferase reporter gene assay relative to control; type: cell-based; how it was run: as §1
Chain of Transcription factor Jun (Homo sapiens) (P05412 whole entry): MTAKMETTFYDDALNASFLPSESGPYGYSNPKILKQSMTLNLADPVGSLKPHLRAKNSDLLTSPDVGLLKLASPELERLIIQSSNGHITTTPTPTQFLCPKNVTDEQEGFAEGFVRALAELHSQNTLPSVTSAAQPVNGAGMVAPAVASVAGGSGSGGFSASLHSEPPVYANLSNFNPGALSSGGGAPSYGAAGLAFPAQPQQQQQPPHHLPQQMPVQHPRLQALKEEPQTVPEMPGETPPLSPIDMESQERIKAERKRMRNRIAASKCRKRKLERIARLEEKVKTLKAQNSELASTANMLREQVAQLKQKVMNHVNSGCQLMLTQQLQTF

[6] = Inhibition of NF-kappaB expressed in HEK293 cells assessed as inhibition of TNF-alpha-induced transcriptional activation treated 2 hrs before TNFalpha challenge measured after 24 hrs by luciferase reporter gene assay; type: cell-based
How it was run: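 Stably transfected NF-κB luciferase reporter cells were plated, and 24 h later given test compound at six concentrations for 2 h. TNF-α was then added at 20 ng/ml to induce transcription. Cells were then lysed, luciferase activity was recorded, and values were normalised.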

[7] = system: FaDu; assay: Cytotoxicity against human FADU cells assessed as growth inhibition at 3.3 uM by MTT assay; type: functional

SMILES	pIC50 [1]	inhibition [2] [%]	inhibition [5] [%]	inhibition [3] [%]	inhibition [4] [%]	pIC50 [6]	inhibition at 3.3 µM [7] [%]
COc1ccc(-n2c(-c3sc(Nc4ccc(Cl)cc4)nc3-c3ccccc3)nc3ccccc3c2=O)cc1	4.70	32	59	> 70	46	–	–
CNc1nc(-c2ccccc2)c(-c2nc3ccccc3c(=O)n2-c2ccc(Cl)cc2)s1	< 3.60	40	67	–	72	–	–
CCOC(=O)Nc1nc(-c2ccccc2)c(-c2nc3ccccc3c(=O)n2-c2ccc(Cl)cc2)s1	–	18	20	–	24	–	–
Cc1nc(Nc2ccc(Cl)cc2)sc1-c1nc2ccccc2c(=O)n1-c1ccc(Cl)cc1	4.82	26	75	–	79	–	–
CCOC(=O)Nc1nc(-c2ccccc2)c(-c2nc3ccccc3c(=O)n2-c2ccccc2)s1	< 5.00	–	7	–	32	–	–
O=C(Nc1nc(-c2ccccc2)c(-c2nc3ccccc3c(=O)n2-c2ccc(Cl)cc2)s1)c1ccccc1	–	39	36	–	73	–	–
CNc1nc(C)c(-c2nc3ccccc3c(=O)n2-c2ccc(Cl)cc2)s1	4.92	61	–	–	80	5.48	20
CCOC(=O)Nc1nc(C)c(-c2nc3ccccc3c(=O)n2-c2ccc(Cl)cc2)s1	4.80	50	30	> 70	54	–	–
COc1ccc(-n2c(-c3sc(NC(=O)c4ccccc4)nc3-c3ccccc3)nc3ccccc3c2=O)cc1	–	31	8	–	12	–	–
O=c1c2ccccc2nc(-c2sc(Nc3ccc(Cl)cc3)nc2-c2ccccc2)n1-c1ccc(Cl)cc1	5.48	34	47	> 70	62	–	–
Cc1nc(Nc2ccccc2)sc1-c1nc2ccccc2c(=O)n1-c1ccc(Cl)cc1	–	67	29	–	66	5.26	–
CCOC(=O)Nc1nc(-c2ccccc2)c(-c2nc3ccccc3c(=O)n2-c2ccc(OC)cc2)s1	–	15	34	–	29	–	–

The next lines start with results.

pIC50 [1]	inhibition [2] [%]	inhibition [5] [%]	SMILES	inhibition [3] [%]	inhibition [4] [%]	pIC50 [6]	inhibition at 3.3 µM [7] [%]
–	–	57	O=c1c2ccccc2nc(-c2sc(Nc3ccc(Cl)cc3)nc2-c2ccccc2)n1-c1ccccc1	–	71	–	–
–	37	51	O=c1c2ccccc2nc(-c2sc(Nc3ccccc3)nc2-c2ccccc2)n1-c1ccccc1	–	71	–	–
–	33	58	CNc1nc(-c2ccccc2)c(-c2nc3ccccc3c(=O)n2-c2ccccc2)s1	–	71	–	–
–	16	19	COc1ccc(-n2c(-c3sc(Nc4ccccc4)nc3-c3ccccc3)nc3ccccc3c2=O)cc1	–	63	–	–
–	30	26	O=C(Nc1nc(-c2ccccc2)c(-c2nc3ccccc3c(=O)n2-c2ccccc2)s1)c1ccccc1	–	43	–	–
–	38	39	O=c1c2ccccc2nc(-c2sc(Nc3ccccc3)nc2-c2ccccc2)n1-c1ccc(Cl)cc1	–	67	–	–
